Test results published in PubChem BioAssay AID651628 (The Scripps Research Institute Molecular Screening Center, 2012).
Active and inactive are the calls of the source.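 Rule for the calls: active = at least one off-target enzyme showing weaker fluorescent probe labeling in any proteome panel; inactive = no off-target enzyme affected in any panel.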

What follows are molecules tested on Soluble Proteome (assay: proteome-wide probe labelling blockade by competitive ABPP – cell lysate, gel-based fluorescence, soluble and membrane fractions, selectivity assay for PAD4 inhibitor project, late-stage follow-up (AID 651628)). Conditions: MCF7 proteome, CA-Rh gel-based ABPP, anti-target count, at 50 µM, active compounds read high.
Summary of the method: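 Material: MCF7 cell proteome, soluble or membrane fraction | Medium: DPBS | Doses: Compound at 10 or 50 µM | Schedule: Compound 1 h, probe 1 h, 25 °C | Measured by: SDS-PAGE separation with in-gel fluorescence scanning of labelled bands | Control set: DMSO-only reference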

Number of anti-targets, inactive:
COC(=O)c1nc(C(=O)OC)c(NC(C)=O)c(-c2ccccc2Br)c1C 0
COC1=C(N)C(=O)c2ncccc2C1=O 0
NC1=CC(=O)c2ccc(-c3ccccn3)nc2C1=O 0
COC(=O)c1cccc(-c2ccc3c(n2)C(=O)C(Br)=CC3=O)n1 0
COC(=O)c1cccc(-c2ccc3c(n2)C(=O)C(N)=CC3=O)n1 0
NC1=CC(=O)c2ccc(-c3cccc(C(=O)O)n3)nc2C1=O 0
NC1=CC(=O)c2cccnc2C1=O 0
COC1=C(N)C(=O)c2nc(-c3nc(C(=O)O)c(C)c(-c4ccc(OC)c(OC)c4O)c3N)ccc2C1=O 0

Number of anti-targets, active:
COC1=CC(=O)c2nc(C#N)ccc2C1=O > 5
O=C1C=C(Br)C(=O)c2ncccc21 > 5
COC1=C(Br)C(=O)c2ncccc2C1=O > 5
COC1=C(Br)C(=O)c2nc(-c3ccccn3)ccc2C1=O > 5
COC1=C(I)C(=O)c2nc(C#N)ccc2C1=O > 5
O=C1C(O)=C(O)C(=O)c2ncccc21 3
